The values below come from PubChem BioAssay AID624007 (Broad Institute, 2012).

A number with no mark means an inactive call.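 Rule for the calls: active = compounds lowering the uptake signal whose fitted half-maximal concentration is at most twice their top valid dose; inconclusive = flat curve between 30% and 70% signal loss, or poor fit; inactive = opposite direction, flat near zero, or potency beyond limit.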

A short description of this test: DiI-HDL uptake inhibition in parental ldlA7 cells, dose response, counter-screen for SR-BI HDL uptake inhibitor project, cell-based, CHO ldlA7, fluorescence, dry powder, set 2 (AID 624007). As to conditions: 3 h, at 35000 nM. The procedure, abridged: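 Assay system: ldlA7 CHO cells without LDL receptor, no mSR-BI overexpression; Medium: HEPES-buffered (pH 7.4) F12 plus 0.5% fatty acid-free BSA; Reagent: DiI-labelled HDL, 10 µg/mL final; Schedule: 3 h co-incubation of compounds and DiI-HDL at 37 °C; Detection: DiI fluorescence, bottom read, Ex 550/Em 595 nm.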
On the technique in general: A counterscreen serves to expose hits that act by an unwanted route or on another target.
On to `C=CCOC(=O)N(C)C[C@@H]1Oc2ccc(NC(=O)OCC3c4ccccc4-c4ccccc43)cc2C(=O)N([C@H](C)CO)C[C@H]1C`, for which the DiI-HDL uptake signal change vs neutral control (%), lower = more inhibition is 18.3%.
Consider `C=CCOC(=O)N(C)C[C@@H]1Oc2ccc(NC(=O)NC(C)C)cc2C(=O)N([C@H](C)CO[Si](C)(C)C(C)(C)C)C[C@H]1C`, for which the DiI-HDL uptake signal change vs neutral control (%), lower = more inhibition was 18.2%.
As to `CC(C)NC(=O)Nc1ccc2c(c1)C(=O)N([C@@H](C)CO)C[C@@H](C)[C@H](CN(C)S(=O)(=O)c1ccc(Cl)cc1)O2`, the DiI-HDL uptake signal change vs neutral control (%), lower = more inhibition is -2.49%.
Take `C=CCOC(=O)N(C)C[C@@H]1Oc2ccc(N)cc2C(=O)N([C@H](C)CO[Si](C)(C)C(C)(C)C)C[C@H]1C`: the DiI-HDL uptake signal change vs neutral control (%), lower = more inhibition is 4.25%.
